Sampled rows, rich in hits. Any-hit rate of the full collection: about 2.2%.
FLuc act counter = FLuc activators, initial screening, artefact control for FLuc-dependent activation tests, biochemical, ATPlite luminescence; ATPlite luciferase biochemical, 10 min; 0 = ATP-free wells, 1 = DMSO control; 200,000 tested, under 10 active; activation factor at 10 µM; Luciferin 4-monooxygenase (Photinus pyralis), P08659; AID 1027, 2008;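 active means luciferase activation factor, scaled between plate controls, of at least 2 with compound at 10 µM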
Target sequence (P08659 whole entry, looked up): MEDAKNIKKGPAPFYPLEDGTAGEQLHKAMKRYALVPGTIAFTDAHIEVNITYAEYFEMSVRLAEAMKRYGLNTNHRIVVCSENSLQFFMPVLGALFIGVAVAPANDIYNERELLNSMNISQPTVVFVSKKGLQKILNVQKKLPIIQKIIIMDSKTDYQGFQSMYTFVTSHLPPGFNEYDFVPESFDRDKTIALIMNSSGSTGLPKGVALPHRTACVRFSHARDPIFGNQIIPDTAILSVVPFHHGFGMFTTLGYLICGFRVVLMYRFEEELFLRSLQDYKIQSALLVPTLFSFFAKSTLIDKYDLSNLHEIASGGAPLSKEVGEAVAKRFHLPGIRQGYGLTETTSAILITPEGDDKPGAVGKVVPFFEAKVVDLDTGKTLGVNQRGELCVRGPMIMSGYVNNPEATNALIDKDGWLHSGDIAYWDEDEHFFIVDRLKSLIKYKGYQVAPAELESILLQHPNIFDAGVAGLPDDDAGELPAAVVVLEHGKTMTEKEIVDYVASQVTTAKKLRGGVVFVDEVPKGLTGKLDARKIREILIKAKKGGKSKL
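test system = cell-free luciferase reagent | medium = PBS as buffer for the ATP substrate | dosing = test compounds dosed from 2 mM stocks in 100% DMSO | incubation = 10 min at ambient temperature | detection = luminescence measurement of luciferase light output | benchmarks = low control with PBS replacing ATP, high control enzyme plus ATP without compound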
NF-kB expr up = activators of NF-kB expression in neurons, primary screen, cell-based, HTS; human neuronal cells, NF-kB reporter expression; stronger effect = higher value; fold change at 12.5 µM; hit rate 1.6% among 190,000; in the data active means fold change above about 3.3
PPC-1+TRAIL kill = compounds killing PPC-1 cancer cells with TRAIL present, primary screen, TRAIL potentiator project, ATPLite luminescence, uHTS; PPC-1 cells + TRAIL, ATPLite viability luminescence; cell killing (% activity), % at 4 µM or 5 µM; hit rate 0.41% among 220,000; AID 1443, 2008;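 active means cell killing above 50% in the first pass at 4 µM, then a duplicate retest at 5 µM averaging 50% or more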
APP 5'UTR act = activators of APP 5'UTR luciferase reporter, primary screen, SH-SY5Y cells; SH-SY5Y APP 5'UTR luciferase reporter, luminescence; zero percent = DMSO vehicle wells; activation, % at 2 µM; hit rate 1% among 190,000; AID 1276, 2008;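 active means activation above a set limit, based on mean plus 3 SD of controls, cut at about 140% in these data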
TRAIL sens C8 = viability loss with TRAIL in NB7+C8 cells, primary screen, TRAIL sensitizer project, cell-based, ATPlite luminescence; AID 624354, 2012; hit rate 1% among 360,000; inhibition (viability loss, TRAIL sensitization), % at 10 µM;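 active means compounds causing at least 50% loss of cell viability in the single-dose screen, relative to plate controls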
FLuc inhib CS = firefly luciferase enzyme inhibitors, primary screen, artefact control for luciferase-based inhibitor screens, biochemical, luminescence, ATPLite | hit rate 1.5% among 200,000 | AID 1006, 2008 | inhibition, % at 10 µM | 10 min | Luciferin 4-monooxygenase (Photinus pyralis), P08659;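 active means inhibition above about 50% when tested at 10 µM, limit read from the data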
Numbers stand for hits; i = inactive; nt = no result shown.

SMILES	FLuc act counter	NF-kB expr up	PPC-1+TRAIL kill	APP 5'UTR act	TRAIL sens C8	FLuc inhib CS
Clc1c(-c2ccccc2)nnn1-c1ccccc1	i	4.8	i	153	i	69
CC(NC(=O)C1CCCN(S(=O)(=O)c2cccs2)C1)c1ccccc1 (centres undefined)	i	i	i	i	i	i
CCOc1ccc(/C=N/n2c(SC)nnc2-c2ccccc2)cc1OCC	i	5.5	i	i	i	i
CNc1cccc(-c2cc(OC)ccc2OC)n1	nt	nt	nt	nt	i	nt
COCCNC(=O)c1noc2c1CCc1cc(OC)ccc1-2	i	i	i	i	i	i
NC(=O)c1c(NC(=O)c2cccc(N3C(=O)CCC3=O)c2)sc2c1CCCCC2	nt	nt	nt	nt	83	nt
COc1ccc(C(=O)Nc2ccc3c(c2)OCCO3)c(OC)c1	nt	nt	nt	nt	i	nt
O=C1CCSC2=C1SCc1sccc12	nt	nt	nt	nt	i	nt
O=c1oc2ccccc2n1CSc1nc2ccccc2s1	i	3.3	i	i	i	i
Cc1ccccc1CNC(=O)c1[nH]c(C(F)(F)F)nc1-c1ccccc1	nt	nt	nt	nt	i	nt
Cc1ccc(-c2cnc(C(O)c3cccc(Cl)c3)[nH]2)cc1 (centres undefined)	nt	nt	nt	nt	i	nt
N/C(=N\OC(=O)CCCc1ccccc1)c1ccccn1	i	i	i	i	i	60
CCCC(=O)N1CCC1(C)C(=O)Nc1ccc2nccnc2c1 (centres undefined)	nt	nt	nt	nt	i	nt
Cc1oc(-c2cccs2)cc1C(=O)N1CCCC(C)(C(=O)O)C1 (centres undefined)	nt	nt	nt	nt	i	nt
CCc1nc2ccc(C(=O)Nc3cccc(NS(C)(=O)=O)c3)cn2c1N(C)C(=O)c1cccc(OC)c1	nt	nt	nt	nt	i	nt
O=C(Nc1ccc([N+](=O)[O-])cc1)Nc1nc(-c2ccc(Cl)s2)cs1	i	i	67	i	i	i
Oc1ccc(Cl)c(CN2CCN(c3ncc(Cc4ccccc4)cn3)CC2)c1	nt	nt	nt	nt	i	nt
CC(=O)Oc1ccc(/C=N/NC(=S)Nc2ccccc2)cc1	i	5.3	i	i	i	i
CC1=CC(=O)C(Sc2ccc(C)cc2)=CC1=O	nt	nt	nt	nt	i	nt
N#Cc1c(/N=C/c2ccco2)sc2c1CCC2	i	i	i	i	i	50.4
Cc1ccc2c(Cl)c(C(=O)NCC3CCCO3)sc2c1 (centres undefined)	i	3.9	i	i	i	i
Cc1nn2cc(-c3ncc(C(F)(F)F)cc3Cl)cnc2c1Br	i	i	i	505	i	i
Cc1ccc(CNc2ccc(N3CCOCC3)cc2)s1	i	i	i	i	67.8	72.9
O=C(c1cc(-c2ccc(Cl)cc2Cl)on1)N1CCOCC1	i	i	i	196	57	73
Nc1ccc2nc(-c3ccc(Cl)cc3)[nH]c2c1	i	8.5	i	i	i	75
SMILES	FLuc act counter	NF-kB expr up	PPC-1+TRAIL kill	APP 5'UTR act	TRAIL sens C8	FLuc inhib CS
COc1ccc2sc(N(CCCN(C)C)C(=O)c3ccc(S(=O)(=O)N4CCCC4)cc3)nc2c1	nt	nt	nt	nt	i	nt
CN(C(=O)c1ccco1)c1nnc(-c2ccc(F)cc2)s1	nt	nt	nt	nt	i	nt
O=C(c1cc(-c2ccc3c(c2)OCO3)on1)N1CCOCC1	i	i	i	i	i	70
CCN1CCCC1CNC(=O)c1ccc2c(c1)NC(=O)/C(=C\c1ccc(C)cc1)S2 (centres undefined)	nt	nt	nt	nt	79	nt
CC(C)c1onc(C(=O)N2CCN(c3ccccc3)CC2)c1[N+](=O)[O-]	nt	nt	i	nt	i	nt
Cc1ccc(/C=C/C(=O)Nc2nc3ccccc3[nH]2)cc1	i	i	i	179.7	i	i
COc1ccc(Cl)cc1-c1nc(SCC(=O)NC2CCS(=O)(=O)C2)n[nH]1 (centres undefined)	nt	nt	nt	nt	i	nt
O=C(c1ccccc1)c1ccc(C(=O)N2CCN(c3ccccc3O)CC2)cc1	nt	nt	nt	nt	i	nt
Cc1sc(=NC(=O)c2ccco2)n(C)c1-c1ccc(F)cc1	i	i	i	i	60	80
CC1(C(=O)Nc2cccc3ccccc23)CCN1C(=O)Cc1ccc(Cl)cc1Cl (centres undefined)	nt	nt	nt	nt	i	nt
CCOC(=O)C[C@@H]1OC[C@H](CO)N1S(=O)(=O)c1ccc(C)cc1	nt	nt	nt	nt	i	nt
S=c1[nH]nc(-c2ccc3ccccc3n2)n1-c1cc(Cl)cc(Cl)c1	i	i	i	i	i	69.6
CCCCC1CCC(C(=O)N(CCC(C)C)c2c(N)n(CCCC)c(=O)[nH]c2=O)CC1 (centres undefined)	nt	nt	nt	nt	52	nt
CCc1nc2c(OCC3COc4ccccc4O3)cccn2c1N(C)C(=O)c1ccccc1F (centres undefined)	nt	nt	nt	nt	i	nt
O=C(O)c1cc(-c2ccc3ccccc3c2)nc2ccc(F)cc12	nt	nt	nt	nt	54.5	nt
O=C(N/N=C/c1ccccn1)c1ccc(Br)cc1	i	i	i	i	i	82
Cc1cccc(/C=N/NC(=O)c2ccc(Br)cc2)c1	i	i	i	i	i	54
CCN1CCN(c2ccc(S(=O)(=O)N3CCCCC3)cc2NC(=O)/C=C/c2ccc(OC(F)F)cc2)CC1	nt	nt	nt	nt	56	nt
COc1ccc(C(=O)/C=C/c2ccc(O)cc2)c2c1CC(O)C(C)(C)O2 (centres undefined)	nt	nt	nt	nt	i	nt
Clc1ccc(Cn2ncc3c(N4CCN(c5ccccc5)CC4)ncnc32)cc1	nt	nt	nt	nt	74	nt
O=[N+]([O-])c1cc(O)c2ncccc2c1	i	5.8	i	i	nt	i
CCOc1ccc(N=c2scc(-c3ccccc3)n2CCO)cc1	i	i	i	i	i	i
Nc1ccc(-c2nc3ccc(N)cc3[nH]2)cc1	i	nt	i	i	i	52
COC(=O)c1nc(NC(=S)NC(=O)c2cccs2)sc1C	nt	nt	nt	nt	50	nt
Cc1ccc(CSc2sc(C(=O)c3ccccc3)c(N)c2C#N)cc1	i	i	i	i	i	i
SMILES	FLuc act counter	NF-kB expr up	PPC-1+TRAIL kill	APP 5'UTR act	TRAIL sens C8	FLuc inhib CS
CCCCCCn1c(=O)n2n(c1=O)[C@@H]1CN(S(=O)(=O)c3ccc(C)cc3)C[C@]1(O)[C@@H](OC(=O)NCc1ccccc1)C2	nt	nt	nt	nt	i	nt
Cc1ccn2c(=O)nc(SCC(=O)c3ccc(Cl)cc3)nc2c1	nt	nt	nt	nt	i	nt
C=CCNc1ncnc2c1ncn2[C@H]1CN(Cc2cccc3ccccc23)C[C@@H](CO)O1	nt	nt	nt	nt	i	nt
CCC(=O)Nc1cccc(-c2ccc(N3CCCCC3)nn2)c1	nt	nt	nt	nt	83	nt
Cc1ccc(C(=O)c2cc([N+](=O)[O-])ccc2N2CCCCC2)c(C)c1	i	3.9	i	i	i	i
Cc1ccc(-c2nc(NC(=O)c3nn(C)cc3[N+](=O)[O-])sc2C)cc1C	i	i	i	i	95	i
CCOc1ccc(NC2=CC(=O)C(=O)c3ccccc32)cc1	nt	nt	nt	nt	74	nt
Cc1ccc(/C=N/c2sc3c(c2C#N)CCCCC3)o1	i	i	i	i	i	91.5
COc1cccc2c(N/N=C/c3ccccc3)cc(C)nc12	nt	nt	nt	nt	i	nt
COc1ccccc1NC(=O)NCc1ccccc1F	i	i	i	i	i	i
O=C(/C=C/Nc1ccc(F)cc1Br)c1ccccc1	i	i	85	149	95	96
